TAAR1 ag: human TAAR1 agonism; hit rate 0.99% among 360,000; Q96RJ0; CHO RD-HGA16 TAAR1, Fluo-8 calcium fluorescence; vehicle wells 0%, saturating PEA agonist 100%; activation, % at 3 µM;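 active means activation above the mean activation of all test compounds in the run plus 3 SD, cut at about 38% in these data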
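System: CHO-derived RD-HGA16 cells with stable Gα16 and human TAAR1 / Times: 17-24 h plating, Fluo-8 75 min 37 °C, 30 min RT / Technique: calcium-sensitive Fluo-8 signal, excitation 470-495, emission 515-575 nm / Measure: % activation relative to PEA EC100 response / Benchmarks: DMSO and PEA EC100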
OX1R antag-1: antagonists of human orexin 1 receptor | O43613 | CHO/OX1R cells, Fluo-8 calcium fluorescence, orexin A | inhibition, % at 5 µM | hit rate 0.43% among 330,000 | AID 434989;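 active means inhibition above its plate's threshold, mean inhibition of all tested compounds on the plate plus 3 SD, cut at about 37% in these data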;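 further: 0% = orexin A challenge wells and 100% = SB-334867-A antagonist wells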
Target sequence (O43613 whole entry, looked up): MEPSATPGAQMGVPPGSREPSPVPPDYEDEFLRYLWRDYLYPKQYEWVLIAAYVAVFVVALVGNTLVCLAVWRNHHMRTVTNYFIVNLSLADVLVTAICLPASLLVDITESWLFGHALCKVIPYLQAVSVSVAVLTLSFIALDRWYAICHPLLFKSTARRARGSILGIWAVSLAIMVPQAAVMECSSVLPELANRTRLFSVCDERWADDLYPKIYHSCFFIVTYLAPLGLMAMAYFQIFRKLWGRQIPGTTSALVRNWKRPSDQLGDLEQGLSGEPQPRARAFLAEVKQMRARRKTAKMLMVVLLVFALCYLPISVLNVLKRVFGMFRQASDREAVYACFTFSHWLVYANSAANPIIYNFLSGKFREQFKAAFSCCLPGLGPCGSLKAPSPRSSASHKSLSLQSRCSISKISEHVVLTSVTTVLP
CHO parental Ca: counter-screen for OX1R antagonists: effect in parental CHO cells; parental CHO-K1, ATP-induced calcium, Fluo-8 fluorescence; inhibition, % at 5.6 µM; hit rate 0.63% among 330,000; AID 463079;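 active means inhibition above that plate's mean sample inhibition plus 3 SD, cut at about 26% in these data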;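 further: 0% = ATP-challenged DMSO wells and 100% = DMSO wells without ATP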
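material = parental CHO cells | also added = ATP as calcium-mobilizing challenge | dosing = single point at 5.6 µM | detection = intracellular calcium via Fluo-8 no-wash fluorescent dye | read-out = % inhibition | benchmarks = low control ATP plus DMSO, high control DMSO only | repeats = one well per compound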
OX1R antag-2: antagonists of human orexin 1 receptor (OX1R); O43613; OX1R-expressing cells, FRET antagonist read-out; inhibition, % at 6.6 µM; hit rate 1.8% among 330,000; AID 485270; in the data active means inhibition mostly above about 38%, no sharp cut-off; inactive means mostly below about 40%;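 further: 0% = agonist challenge alone and 100% = reference antagonist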
TAAR1 antagonist: antagonists of human TAAR1. CHO RD-HGA16 TAAR1, Fluo-8 calcium fluorescence, antagonist. AID 624466. hit rate 1.5% among 360,000. inhibition, % at 3 µM. Q96RJ0;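 active means inhibition above a per-plate cutoff, the mean inhibition of test compounds on that plate plus 3 SD, cut at about 49% in these data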;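 further: 0% = DMSO plus EC80 beta-PEA response and 100% = DMSO alone without agonist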
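Test system – hTAAR1-expressing CHO RD-HGA16 cells, Gα16-coupled · Also added – β-PEA at EC80 concentration, post-compound challenge · Compound – 3 µM, single point · Incubation – dye loading 75 min at 37 °C, then 30 min room temperature · Measured by – Fluo-8 intracellular calcium dye fluorescence, real-time kinetic reads · Benchmarks – vehicle and agonist controls · Replicates – singlicate, one well per test compound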
GPR7 antag: blocks human GPR7 receptor signaling. hit rate 1.1% among 290,000. P48145. inhibition, % at 4.4 µM. GPR7-expressing cells, fluorescence antagonist assay. AID 1861; in the data active means inhibition above about 16%, passing the limit was not always enough;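 further: cells stimulated with the agonist NPW; 0% = agonist with vehicle and 100% = vehicle without agonist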
OX1R Ca confirm: confirmation of human orexin 1 receptor antagonists | shares compounds with OX1R antag-1 | CHO/OX1R cells, orexin A calcium Fluo-8 fluorescence | inhibition, % at 5 µM | hit rate 38% among 1,100 | AID 492963; in the data active means inhibition above about 29%;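 further: 0% = agonist challenge alone and 100% = reference antagonist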
CHO Ca counter: counter-screen: parental CHO calcium response change, triplicate; shares compounds with OX1R antag-1; parental CHO-K1, ATP-induced calcium, Fluo-8 fluorescence; inhibition, % at 5.6 µM; hit rate 9.3% among 1,100; AID 492965;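 active means inhibition above a per-plate limit, the mean inhibition of that plate's test compounds plus 3 SD, cut at about 25% in these data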;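 further: 0% = ATP challenge with DMSO and 100% = DMSO without ATP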
OX1R HTRF conf: confirmation of human orexin 1 receptor antagonists, HTRF format. shares compounds with OX1R antag-2. OX1R-expressing cells, HTRF antagonist assay. inhibition, % at 6.6 µM. hit rate 49% among 1,800; in the data active means inhibition above about 55%;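 further: CHO cells expressing OX1R stimulated with orexin A at about EC80; 0% = agonist challenge alone and 100% = reference antagonist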
CHO-K1 HTRF cnt: signal in parental CHO-K1 cells, OX1R antagonist counter-screen | shares compounds with OX1R antag-2 | HTRF counterscreen | inhibition, % at 6.6 µM | hit rate 48% among 1,800 | AID 493232; in the data active means inhibition above about 17%;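 further: 0% = agonist challenge with vehicle and 100% = vehicle alone without agonist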
The depositor's hits bear a star; . = not tested or not shown. Sampled rows, rich in hits. Any-hit rate of the full collection: about 4.6%.

SMILES	TAAR1 ag	OX1R antag-1	CHO parental Ca	OX1R antag-2	TAAR1 antagonist	GPR7 antag	OX1R Ca confirm	CHO Ca counter	OX1R HTRF conf	CHO-K1 HTRF cnt
O=C(CSc1nnc(NCc2ccccc2)s1)c1ccco1	9	32	-14	54	-2	3	7	10	.	.
CC1=C(C(=O)OCc2ccc3c(c2)OCO3)C(c2cccc([N+](=O)[O-])c2)NC(=O)N1 (stereo not drawn)	9	25	0	12	28	-3	5	-8	.	.
CCN1C(=O)c2cccc3c(S(=O)(=O)NCCc4c[nH]c5ccccc45)ccc1c23	19	38	-18	81*	19	-2	32*	2	72*	2
O=C(c1ccc(N2CCN(C(=O)c3ccc(F)c(F)c3)CC2)cc1)c1cccc(F)c1	1	-22	-7	7	18	22	.	.	.	.
CC(=O)Oc1ccc(N2C(=O)c3cccc4c([N+](=O)[O-])ccc(c34)C2=O)cc1	2	44*	25	30	10	19	35*	29*	.	.
COC(=O)CNC(=O)C1CCN(S(=O)(=O)c2cccc3nsnc23)CC1	1	5	-6	32	-2	6	.	.	.	.
Cc1cc2nn(-c3ccccc3)nc2cc1NC(=O)c1cccs1	2	61*	-13	79*	4	1	17	2	70*	18*
COc1ccc(/C=N/Nc2snc(SC)c2C#N)cc1OC	26	74*	-17	109*	4	2	53*	-2	96*	17*
CC1CCC2C(C1)Nc1c(C(=O)O)cccc1C2(C)C (stereo not drawn)	0	-5	9	8	1	-6	.	.	.	.
CC(=O)Nc1ccc(NC(=O)C(C)OC(=O)COc2ccc(Nc3ccccc3)cc2)cc1 (stereo not drawn)	15	41*	-10	31*	13	.	33*	-1	24	5
Cc1cc(C)c2c(=O)n(CC(=O)N3CCC(Cc4ccccc4)CC3)sc2n1	.	.	.	.	.	-1	.	.	.	.
COc1ccccc1N1CCN(c2cc(C)nc3nc(C)nn23)CC1	1	36	-10	6	-16	-4	-3	-4	.	.
Cc1cccc2c1cnn2C(=O)CCC(=O)NCc1ccc(F)cc1	0	50*	7	17	4	-3	1	4	.	.
Nc1nc2ccc(-c3nc4ccccc4o3)cc2s1	5	72*	-12	97*	3	2	32*	-4	89*	5
CCN(CC)S(=O)(=O)c1cc(NC(=O)CSCc2c(C)noc2C)ccc1C	3	46*	-10	74*	-3	.	36*	-22	80*	-13
Cc1ccc(NC(=O)c2ccccc2NS(=O)(=O)c2ccc(Cl)s2)cc1	4	15	-5	46	28	11	.	.	.	.
COc1ccc(/C=C2\SC(=O)NC2=S)cc1OC	3	42	24	42	18	6	3	-2	.	.
Cc1ccc(OCCC(=O)N(CCC(C)C)c2c(N)n(Cc3ccccc3)c(=O)[nH]c2=O)cc1	.	37	-13	26	.	.	-5	-11	.	.
COc1ccc(OC)c(S(=O)(=O)NCC(c2ccco2)N2CCc3ccccc32)c1 (stereo not drawn)	4	74*	-9	90*	2	.	79*	-8	89*	4
COc1ccc(N(CC(=O)NC(C)c2ccccc2)S(=O)(=O)c2c(C)noc2C)cc1 (stereo not drawn)	-2	44	-23	67*	-10	-13	18	-10	66*	-3
Cn1c2ccccc2c2cc(/C=N/NC(=O)c3ccc(O)cc3O)ccc21	.	34	2	92*	.	2	28	25*	73*	13
CC(C)c1ccc(CN(C)C(=O)c2ccc(S(=O)(=O)NCc3ccco3)cc2)cc1	14	44*	-9	42*	33	.	25	25*	42	-4
CC(C)[C@H](NC(=O)c1ccccc1Cl)C(=O)OCC(=O)NCc1ccc2c(c1)OCO2	5	-22	-21	-1	-10	.	.	.	.	.
CCn1c(-c2ccccc2Cl)nn(CC(=O)Nc2cc(Cl)ccc2Cl)c1=S	23	46*	-6	54*	4	-9	8	-5	49	-6
CCc1ccc(-c2cc(C)no2)cc1S(=O)(=O)NCCCN1CCN(c2ccccc2)CC1	3	33	5	41*	32	11	13	-6	31	-1
SMILES	TAAR1 ag	OX1R antag-1	CHO parental Ca	OX1R antag-2	TAAR1 antagonist	GPR7 antag	OX1R Ca confirm	CHO Ca counter	OX1R HTRF conf	CHO-K1 HTRF cnt
CN1CCC/C1=C/C=C1\SC(=S)NC1=O	17	47	32	80*	-4	-2	33*	32*	55	98*
Cc1cnn2c(C3CC3)ccnc12	3	22	3	10	-27	3	2	-6	.	.
COc1ccc(CCCC(=O)NCCc2ccccc2)cc1	-1	.	.	.	-15	-1	.	.	.	.
COc1ccc2c(c1)[nH]c(=O)c1sc3ccccc3c12	.	32	4	71*	.	-9	39*	-4	92*	6
CCOc1cc(C(=S)N2CCOCC2)cc(Br)c1OS(=O)(=O)c1ccccc1	3	28	-16	47*	-3	-5	52*	6	62*	12
CC(C)(O)c1cc2ccc(C#Cc3ccsc3)cc2c(=O)o1	3	60*	-18	71*	7	.	36*	-10	83*	-4
Cc1ccc2c(N)[nH]nc2n1	7	-9	-5	16	-2	1	.	.	.	.
COc1cc2cc(CN(Cc3nnnn3Cc3ccco3)C3CCCCC3)c(=O)[nH]c2cc1OC	9	0	-12	47	4	4	.	.	.	.
CCOc1ccc(S(=O)(=O)n2cnc3ccccc32)cc1	1	-16	-4	7	5	-13	.	.	.	.
Cc1cccc(/C(N)=N/OC(=O)c2ccc(F)cc2)c1	5	-7	-4	8	-6	-9	.	.	.	.
N#Cc1cccc(N2[C@@H](Cc3cc4ccccc4n3Cc3ccccc3)COC[C@H]2Cc2ccc3ccccc3c2)c1	3	.	.	.	-8	.	.	.	.	.
CS(=O)(=O)N(Cc1ccco1)CC(O)Cn1c2ccccc2c2ccccc21 (stereo not drawn)	14	51*	9	37	6	-2	30*	-1	.	.
CC(=C/c1ccccc1)/C=C1/SC(N2CCOCC2)=NC1=O	6	85*	-5	108*	35	-2	80*	3	101*	-2

Screening data as filed in PubChem BioAssay.
